Screening results: PubChem, The Scripps Research Institute Molecular Screening Center
STAT3 act = increases IL-6 driven STAT3 reporter signal | U3A cells, IL-6 STAT3-luciferase reporter, luminescence; 100% = signal with IL-6 EC80 alone | activation (% of control), % at 5.6 µM | actives 0.91% (n = 190,000) | AID 871;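 active means activation above the screen-wide mean of compound activation plus 3 SD, cut at about 130% in these data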;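 further: 0% = background luminescence of wells with medium and substrate only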
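Material: human U3A cells carrying STAT3-luciferase construct. Measured by: reporter luminescence signal. Timing: compound 1 h, then IL-6 6 h at 37 °C.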
STAT1 activator = increases IFN-gamma driven STAT1 reporter signal; NIH 3T3 STAT1-luciferase reporter, luminescence; 100% = IFN-gamma alone, no compound; activation (% of control), % at 5.5 µM; actives 2.6% (n = 200,000); AID 932;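 active means activation above the screen-wide mean activation plus 3 SD, cut at about 130% in these data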;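 further: raw ratio to IFN-gamma control signal so 100% means no change and 0% no light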
STAT1 inh-1 = STAT1 signaling inhibition | actives 0.35% (n = 200,000) | inhibition, % at 5.5 µM | NIH 3T3 STAT1-luciferase reporter, IFN-gamma, luminescence;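 active means inhibition above a set limit, the mean inhibition across all tested compounds plus 3 SD, cut at about 34% in these data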;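 further: 0% = IFN-gamma with DMSO and 100% = IFN-gamma with 300 µM nifuroxazide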
STAT3 blocker = inhibitors of IL-6 induced STAT3 signaling | U3A cells, IL-6 STAT3-luciferase reporter, luminescence; host cell line lacks STAT1 | inhibition, % at 5.5 µM | actives 0.89% (n = 190,000);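 active means inhibition above the mean inhibition across all screened compounds plus 3 SD, cut at about 44% in these data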;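 further: 0% = DMSO only wells and 100% = 100 µM nifuroxazide control wells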
STAT1 inh-2 = STAT1 inhibition, confirmation assay | NIH 3T3 STAT1-luciferase reporter, IFN-gamma, luminescence | actives 55% (n = 200) | inhibition, % at 5.5 µM | AID 1263 | shares compounds with STAT1 inh-1;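 active means triplicate mean inhibition exceeding the hit cutoff computed for the primary STAT1 screen, cut at about 35% in these data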;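 further: 0% = DMSO with IFN-gamma and 100% = 300 µM nifuroxazide with IFN-gamma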
NFkB inh = NF-kappaB inhibition in STAT1 inhibitor counter-screen; shares compounds with STAT1 inh-1; HEK293T NF-kB luciferase reporter, TNF-alpha induced, luminescence; inhibition, % at 5.7 µM; actives 30% (n = 200);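 active means inhibition above the mean of solvent-only control wells plus 3 SD of those wells, cut at about 15% in these data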;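 further: 0% = DMSO with TNF-alpha and 100% = MG-132 control with TNF-alpha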
STAT3 inh 2 = counter-screen for STAT1 inhibitors: STAT3 inhibition. shares compounds with STAT1 inh-1. U3A cells, IL-6 STAT3 luciferase reporter, luminescence; cells lacking STAT1. inhibition, % at 5.7 µM. AID 1310. actives 20% (n = 200);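 active means inhibition above the mean of solvent-only control wells plus 3 SD, set per campaign, cut at about 25% in these data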;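 further: 0% = IL-6 plus DMSO and 100% = IL-6 plus nifuroxazide control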
Numbers without * were called inactive; x = not tested or not shown. Most compounds without a hit are left out; they make up all but 4.3% or so of the library.

SMILES	STAT3 act	STAT1 activator	STAT1 inh-1	STAT3 blocker	STAT1 inh-2	NFkB inh	STAT3 inh 2
CCOC(=O)C1=C(O)C(=O)N(Cc2cccnc2)C1c1ccc(OC)cc1 (stereo unspecified)	104.4	107.8	-10.1	-0.4	x	x	x
Cc1ccc(Nc2nc(CSc3nnc(-c4ccc(F)cc4)n3C)cs2)cc1	96.1	94.4	6.3	6.8	x	x	x
CCOC(=O)N1CCN(C(=O)c2ccc(Cn3c(=S)[nH]c4cc(OCC)c(OCC)cc4c3=O)cc2)CC1	89.2	58.0	45.3*	22.3	61.0*	29.5*	18.6
CSCC[C@H](NC(=O)OC(C)(C)C)c1nnc(SCc2ccc(F)cc2)o1	100.5	103.9	-4.3	2.1	x	x	x
Oc1ccc(Nc2nc(NCC3CCCO3)c3ccccc3n2)cc1 (stereo unspecified)	89.4	97.7	2.5	20.8	x	x	x
CC(C)(C)NC(=O)NC(=O)COC(=O)CNS(=O)(=O)/C=C/c1ccccc1	102.0	104.6	-5.5	-0.2	x	x	x
Cc1ccc(S(=O)(=O)N2CCN(C(C(=O)Nc3ccc(F)cc3)c3ccccc3)CC2)cc1 (stereo unspecified)	106.1	60.9	43.0*	-7.6	46.8*	-5.4	-26.7
O=C(Cc1ccccc1)Nc1nc2ccccc2s1	108.3	124.7	-31.5	-7.7	x	x	x
CCOC(=O)c1ccc(CC(=O)c2ccc(O)cc2O)o1	82.1	52.5	51.3*	25.2	45.7*	31.9*	-35.1
c1ccc(N2CCN(c3c4c(nc5ncnn35)CCC4)CC2)cc1	69.1	99.3	0.7	39.6	x	x	x
Cc1ccc(Cl)c(OC(=O)Cn2cnc3c2c(=O)n(C)c(=O)n3C)c1	106.4	101.7	-1.2	-7.2	x	x	x
COc1ccc(N/N=C(\C#N)C(=N)SCc2ccccc2)cc1	97.8	65.5	36.8*	7.5	24.5	58.7*	-14.9
Fc1ccc(-c2cnn3c(-c4cccs4)ccnc23)cc1	85.1	67.4	35.0*	26.5	-89.0	21.8*	-53.2
O=C(O)c1cc(/C=C/c2ccc(N3CCOCC3)cc2)nc2ccccc12	65.1	64.0	39.0*	43.2	-4.8	38.0*	-12.7
O=C(N/N=C/c1ccncc1)c1nn(Cc2ccccc2)c(=O)c2ccccc12	93.0	62.8	39.3*	15.6	22.6	-7.6	8.2
Oc1ccc(Oc2ccc3c(C(F)(F)F)cc(C(F)(F)F)nc3n2)cc1	84.7	43.9	61.5*	19.6	53.6*	22.6*	13.7
Cc1ccc(C)n1-n1cnc2sc(-c3ccccc3)cc2c1=O	100.9	108.0	-8.7	5.0	x	x	x
CCOC(=O)C(=CNc1ccc(NC2=NCC(C)S2)cc1)C(=O)OCC (stereo unspecified)	90.1	45.9	59.9*	14.8	58.6*	38.4*	20.7
Cc1onc(-c2ccccc2Cl)c1-c1nc(-c2ccncc2)no1	101.0	109.8	-10.7	2.4	x	x	x
Fc1ccccc1C1c2[nH]c3ccccc3c2CCN1Cc1cccn1-c1ncccn1 (stereo unspecified)	132.8	107.8	-10.6	-31.7	x	x	x
CCOC(=O)N1CCN(C(=O)c2ccc3c(=O)n(-c4cc(OC)ccc4OC)c(=S)[nH]c3c2)CC1	98.0	55.3	48.1*	6.6	18.7	-6.2	-3.1
O=C(CSc1nc2c(c(=O)n1-c1ccccc1)SCC2)N1CCN(c2ccccc2)CC1	89.1	58.7	44.8*	13.6	53.0*	15.7*	15.7
N#CC(C#N)=C(Nc1ccc(F)cc1)SCc1cccc(Br)c1	71.9	64.5	39.4*	33.3	52.5*	15.5*	43.4*
CCOc1ccc(S(=O)(=O)Nc2cccc(C)c2)c2cccnc12	96.3	63.8	37.3*	11.2	25.2	-2.0	7.2
CCSc1ccccc1C(=O)NC1CCCCC1	101.4	102.8	-6.5	3.0	x	x	x
CCC(CO)NS(=O)(=O)c1cc(-c2nn(C)c(=O)c3ccccc23)ccc1C (stereo unspecified)	92.9	79.6	20.1	11.6	x	x	x
